Test results as given in ChEMBL document CHEMBL1828568, “Novel imaging agents for β-amyloid plaque based on the N-benzoylindole core” (Bioorg Med Chem Lett, 2011).

Experiments:
[1] = Displacement of [125I]TZDM from amyloid beta (1 to 40) aggregates after 2 hrs by gamma counting
How it was run: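 Competition binding against [125I]TZDM as radiolabeled standard, using Aβ1–40 aggregates; run in triplicate, results as mean ± SD.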

[2] = Binding affinity to amyloid beta fibrils
How it was run: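 Competitive binding to Aβ1–40 aggregates, with [125I]TZDM as the radiolabeled reference ligand displaced by unlabeled test compound. Run in triplicate and reported as mean ± SD.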

Row | Ki [1] | Ki [2] | SMILES
1 | 10.2 nM | – | COc1ccc(/C=C/C(=O)n2ccc3cc(I)ccc32)cc1
2 | – | 5.7 nM | COc1ccc2cc([C@H](C)C(=O)O)ccc2c1 [NAPROXEN]
